Experimental data pooled from the literature.
Each line is one published result; the experiments were not run side by side.
Cell line: Vero
Effect on: cell growth or viability

Compound | test | setting | measurement | result
FC(F)(F)Oc1ccc(Oc2ccc(CNCCNC3C4CC5CC(C4)CC3C5)cc2)cc1 (stereo not drawn) | – | 18 h | IC50 | 3.9 µg/mL
Nc1nc(N)c(CNCCc2ccc(Cl)cc2Cl)c(C2CC2)n1 | SRB | – | IC50 | 31 µM
CO[C@H]1/C=C/O[C@@]2(C)Oc3c(C)c(O)c4c(O)c(c(/C=N/N5CCN(C)CC5)c(O)c4c3C2=O)NC(=O)/C(C)=C\C=C\[C@H](C)[C@H](O)[C@@H](C)[C@@H](O)[C@@H](C)[C@H](OC(C)=O)[C@@H]1C | – | – | IC50 | 113 µM
N#CCCCOc1ccc(Oc2ccccc2)cc1 | – | 72 h | CC50 | > 20 µM
Cn1cc2c3c1C(=O)C(N)=C(Cl)C3=NCC2 | MTT | 72 h | IC50 | > 21.3 µM
CCCCCCCCn1cc(CN2CCC3(CC2)OCCO3)c2ccc(OC)cc21 | – | – | IC50 | 46 µM
Nc1nc(N)c(CNCCc2ccc(Cl)c(Cl)c2)c(C2CC2)n1 | SRB | – | IC50 | 21 µM
N#CCCOc1ccc(Oc2ccccc2)cc1 | – | 72 h | CC50 | > 20 µM
Nc1nc(N)c(CNCCc2ccccc2Cl)c(C2CC2)n1 | SRB | – | IC50 | 67 µM
NNC(=O)c1ccncc1 | – | 18 h | IC50 | 18000 µg/mL
CSc1c2c3c(n1C)C(=O)C(=O)C(Cl)=C3NCC2 | MTT | 72 h | IC50 | > 17.7 µM
CN(C)c1ccc(C(Nc2nc3c(-c4ccc([N+](=O)[O-])cc4)nn(-c4ccccc4)c3s2)P(=O)(Oc2ccccc2)Oc2ccccc2)cc1 (stereo not drawn) | SRB | – | IC50 | > 100 µM
[C-]#[N+]C(C)(C)C[C@@H]1C[C@H](C)[C@H]2CC[C@H](C)[C@@]3([N+]#[C-])CCC(=C)[C@@H]1[C@H]23 | – | – | IC50 | 99.7 µM
Nc1nc(N)c(CNCCc2cccc(F)c2)c(C2CC2)n1 | SRB | – | IC50 | > 100 µM
C[C@H]1O[C@H](O[C@H]2CC[C@H](n3ccc(NC(=O)c4ccc(NC(=O)[C@@](C)(N)CO)cc4)nc3=O)O[C@@H]2C)[C@H](O)[C@@H](O)[C@@H]1N(C)C | – | – | IC50 | > 100 µM
COc1ccccc1CCNCc1c(N)nc(N)nc1C1CC1 | SRB | – | IC50 | > 100 µM
CN(CC[C@H](N)CC(=O)N[C@H]1C=C[C@H](n2ccc(N)nc2=O)O[C@@H]1C(=O)O)C(=N)N | – | – | IC50 | 13.9 µM
O=[N+]([O-])c1ccc(-c2nn(-c3ccccc3)c3sc(NC(c4ccccc4O)P(=O)(Oc4ccccc4)Oc4ccccc4)nc23)cc1 (stereo not drawn) | SRB | – | IC50 | > 100 µM
